A short description of assay [1]: Inhibition of Yersinia sp. PKA. In short, it runs like this:
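YpkA kinase activity measured by radiological assay with enzyme at 0.15 μM; IC50 values determined from this assay.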

Assay [2] in a line: Inhibition of MAPK. Also noted: species or system Homo sapiens.
Another assay addresses Protein kinase C (PKC). The assay is described as follows: Inhibition of PKC. Details: species or system Homo sapiens.

Bounds are passed on as bounds.

In general, IC50 refers to the point on the concentration scale where inhibition reaches its midpoint. With `O=C1NC(=O)C(=Cc2ccc(Sc3ccc(Cl)cc3)c([N+](=O)[O-])c2)C(=O)N1`, the IC50 was 5.87 µM in assay [1], 63 µM in assay [2] and over 200 µM on Protein kinase C (PKC).
The like results for `C=CCN1C(=O)NC(=O)/C(=C/c2ccc(-c3cc([N+](=O)[O-])ccc3Cl)o2)C1=O` were, in that order, 9.72 µM, 54.5 µM and 205.16 µM.
`O=C1Nc2ccc(Br)cc2/C1=C1/SC(=S)N(c2cccc(Cl)c2)C1=O`: the IC50 is 1.81 µM in assay [1], 2.45 µM in assay [2] and over 200 µM against Protein kinase C (PKC).
The matching figures for `O=C1c2ccccc2C(=O)c2cc(S(=O)(=O)Nc3cccc([N+](=O)[O-])c3)ccc21`: 19.8 µM, over 200 µM and 165 µM.
